Legend:
[1] = system: Homo sapiens; test: In vitro concentration to reduce colony formation of human tumor xenografts to 30% of the control; format: functional
Procedure, shortened: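 Clonogenic colony-formation assay using cells from 22 human tumor xenografts, tested at 0.1, 1.0 and 10 μg/mL; colony inhibition expressed as T/C, with T/C < 30% scored active; IC70 concentration reported.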

[2] = system: MCF7; test: In vitro antitumor activity against MCF-7 carcinoma cell line.; format: functional, cell-based; conditions: Homo sapiens
Procedure, shortened: (§1)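 MTT assay, 7-day format: 250–300 cells/well, adhered 24 h drug-free, then compound 1 pM–100 μM (n = 8), final DMSO <0.25%; RPMI 1640/10% FCS, 37 °C, 5% CO2. MTT added after exposure, 4 h, formazan dissolved in DMSO–glycine (4:1), absorbance 550 nm.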

[3] = system: MDA-MB-468; test: In vitro antitumor activity against MDA-468 carcinoma cell line.; format: functional, cell-based; conditions: Homo sapiens; procedure, shortened: as §1
[4] = system: NCI; test: In vitro antitumor activity against carcinoma cell lines by 6-day assay; format: functional, Homo sapiens
Procedure, shortened: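 NCI 60-cell-line panel, sulforhodamine B protein stain. Seeding density set per line's growth; 24 h drug-free incubation, then test agent at five 10-fold dilutions up to 10^-4 M for 6 days of exposure. Growth inhibition derived from change in protein-stain optical density; log GI50 reported.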

[5] = system: NCI; test: In vitro antitumor activity against carcinoma cell lines by 2-day assay; format: functional, Homo sapiens
Procedure, shortened: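 NCI panel sulforhodamine B assay: line-specific seeding, 24 h drug-free, then five 10-fold dilutions (top 10^-4 M) for 2 days; growth inhibition from protein-stain optical density change; mean log GI50 across panel.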

Cc1cc(-c2nc3ccccc3s2)ccc1N
Mean IC70 [1]: 6.9 µg/mL
IC50 [2]: < 1 nM
IC50 [3]: < 1 nM
Mean log GI50 [4]: -5.05 M
Mean log GI50 [5]: -4.61 M

CC(=O)Nc1ccc(-c2nc3ccccc3o2)cc1
IC50 [2]: > 10000 nM
IC50 [3]: > 10000 nM
Mean log GI50 [5]: -4.27 M

O=C(Nc1ccc(-c2nc3ccccc3s2)cc1)C(F)(F)F
IC50 [2]: > 10 nM
IC50 [3]: > 100 nM

CC(=O)Nc1ccc(-c2nc3ccccc3s2)cc1
IC50 [2]: > 100 nM
IC50 [3]: > 100 nM
Mean log GI50 [5]: -4.4 M

CC(=O)N(C(C)=O)c1ccc(-c2nc3ccccc3s2)cc1Cl
IC50 [2]: > 10000 nM
IC50 [3]: > 1000 nM

C/C(S)=N/c1ccc(-c2nc3ccccc3s2)cc1
IC50 [2]: > 100 nM
IC50 [3]: > 100 nM

Nc1ccc(-c2nc3ccccc3s2)cc1
Mean IC70 [1]: 10 µg/mL
IC50 [2]: > 10 nM
IC50 [3]: > 10 nM
Mean log GI50 [5]: -4.76 M

CC(=O)Nc1ccc(-c2nc3ccccc3s2)cc1[N+](=O)[O-]
IC50 [2]: > 1000 nM
IC50 [3]: > 1000 nM

Nc1ccc(-c2nc3ccccc3o2)cc1
IC50 [2]: > 100 nM
IC50 [3]: > 1000 nM
Mean log GI50 [5]: -4.26 M

O=C(CCl)Nc1ccc(-c2nc3ccccc3s2)cc1I
IC50 [2]: > 10 nM
IC50 [3]: > 10 nM

O=C(Nc1ccc(-c2nc3ccccc3s2)cc1)c1ccccc1
IC50 [2]: > 1000 nM
IC50 [3]: > 1000 nM

CC(=O)Nc1ccc(-c2nc3ccccc3s2)cc1C
IC50 [2]: > 10000 nM
IC50 [3]: > 10000 nM
Mean log GI50 [5]: -4.36 M

c1ccc2sc(-c3ccc4[nH]ncc4c3)nc2c1
IC50 [2]: > 10000 nM
IC50 [3]: > 10000 nM
